Active and inactive are the calls of the source. The rule behind the calls is not given here.
Assays:
[1] = Stability in rat plasma after 3 hrs; format: ADME, cell-free; conditions: read-out: Stability
Summary of the method: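 Rat plasma incubation for 3 h; stability reported as percent of compound remaining.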

Mus musculus [2] = assay: Antiarrhythmic activity in calcium chloride-induced mouse arrhythmia model assessed as prolongation of time to conduct cardiac block at 10 pmol/kg, iv relative to control; format: functional, Heart
Summary of the method: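 Mice received an intravenous infusion of CaCl2 after IV test compound. The read-out was time to cardiac conduction block, expressed as percent increase over control. Values are means of at least three experiments with standard deviation.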

[3] = Half life in dog at 2.3 mg/kg, iv; format: ADME, organism-based, Canis lupus familiaris; set-up: dose 2.3 mg/kg, route intravenous; conditions: in vivo
Summary of the method: (§1)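 Dogs were dosed IV at 1 mg/kg and PO at 5 mg/kg; one compound was given 2.3 mg/kg IV and 7.8 mg/kg oral. Values are means of at least three animals, or two animals where no SD is given.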

[4] = Half life in CD1 mouse at 1.6 mg/kg, iv; format: ADME, organism-based; set-up: dose 1.6 mg/kg, route intravenous; conditions: in vivo
Summary of the method: (§2)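 CD-1 mice were dosed IV at a nominal 1 mg/kg (actual 0.77 mg/kg or 1.6 mg/kg for some compounds) and PO at 5 mg/kg. Parameters were derived from mean drug concentration, N = 3 animals/time point.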

[5] = Tmax in CD1 mouse at 5 mg/kg, po; conditions: in vivo
[6] = biological target: Voltage-gated inwardly rectifying potassium channel KCNH2 (Homo sapiens, UniProt Q12809); assay: Inhibition of human ERG
[7] = Half life in dog at 7.8 mg/kg, po; format: ADME, organism-based, Canis lupus familiaris; set-up: dose 7.8 mg/kg, route oral; conditions: in vivo; summary of the method: as §1
[8] = Inhibition of CYP450; format: ADME
[9] = Oral bioavailability in dog at 7.8 mg/kg; format: ADME, organism-based, Canis lupus familiaris; conditions: in vivo; summary of the method: as §1
[10] = Cmax in dog at 7.8 mg/kg, po; format: ADME, organism-based, Canis lupus familiaris; set-up: dose 7.8 mg/kg, route oral; conditions: in vivo; summary of the method: as §1
[11] = Cmax in CD1 mouse at 5 mg/kg, po; conditions: in vivo
[12] = Metabolic stability in human liver microsomes assessed as half life; format: ADME, Microsome
[13] = Volume of distribution at steady state in dog at 2.3 mg/kg, iv; format: ADME, organism-based, Canis lupus familiaris; set-up: dose 2.3 mg/kg, route intravenous; conditions: in vivo, read-out: Vdss; summary of the method: as §1
[14] = Tmax in dog at 7.8 mg/kg, po; format: ADME, organism-based, Canis lupus familiaris; set-up: dose 7.8 mg/kg, route oral; conditions: in vivo
[15] = Half life in CD1 mouse at 5 mg/kg, po; conditions: in vivo
[16] = AUC in dog at 7.8 mg/kg, po; format: ADME, organism-based, Canis lupus familiaris; set-up: dose 7.8 mg/kg, route oral; conditions: plasma; summary of the method: as §1
Mus musculus [17] = assay: Antiarrhythmic activity in calcium chloride-induced mouse arrhythmia model assessed as prolongation of time to conduct cardiac block at 1 to 30 mg/kg, po relative to control; format: functional, organism-based; conditions: Heart
Summary of the method: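 Compounds were given orally at 1–30 mg/kg to mice, which then received an intravenous CaCl2 infusion. The read-out was prolongation of time to conduction block versus control.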

Mus musculus [18] = assay: Oral bioavailability in CD1 mouse at 1.6 mg/kg; format: ADME, organism-based; conditions: in vivo
Mus musculus [19] = assay: AUC in CD1 mouse at 5 mg/kg, po; conditions: in vivo
[20] = Volume of distribution at steady state in CD1 mouse at 1.6 mg/kg, iv; format: ADME, organism-based; set-up: dose 1.6 mg/kg, route intravenous; conditions: in vivo, read-out: Vdss; summary of the method: as §2
[21] = Metabolic stability in rat liver microsomes assessed as half life; format: ADME, Microsome
[22] = Clearance in dog at 2.3 mg/kg, iv; format: ADME, organism-based, Canis lupus familiaris; set-up: dose 2.3 mg/kg, route intravenous; conditions: in vivo; summary of the method: as §1
[23] = Oral bioavailability in CD1 mouse at 5 mg/kg; format: ADME, organism-based; conditions: in vivo; summary of the method: as §2
[24] = Half life in CD1 mouse at 1 mg/kg, iv; format: ADME, organism-based; set-up: dose 1 mg/kg, route intravenous; conditions: in vivo; summary of the method: as §2
[25] = Cmax in CD1 mouse at 5 mg/kg, po; format: ADME, organism-based; set-up: dose 5 mg/kg, route oral; conditions: in vivo; summary of the method: as §2
[26] = AUC in CD1 mouse at 5 mg/kg, po; format: ADME, organism-based; set-up: dose 5 mg/kg, route oral; conditions: plasma; summary of the method: as §2
[27] = Tmax in CD1 mouse at 5 mg/kg, po; format: ADME, organism-based; set-up: dose 5 mg/kg, route oral; conditions: in vivo; summary of the method: as §2
[28] = Clearance in CD1 mouse at 1 mg/kg, iv; format: ADME, organism-based; set-up: dose 1 mg/kg, route intravenous; conditions: in vivo; summary of the method: as §2
[29] = Volume of distribution at steady state in CD1 mouse at 1 mg/kg, iv; format: ADME, organism-based; set-up: dose 1 mg/kg, route intravenous; conditions: in vivo, read-out: Vdss; summary of the method: as §2
[30] = Half life in CD1 mouse at 5 mg/kg, po; format: ADME, organism-based; set-up: dose 5 mg/kg, route oral; conditions: in vivo; summary of the method: as §2

Chain of Voltage-gated inwardly rectifying potassium channel KCNH2 (Q12809 whole entry): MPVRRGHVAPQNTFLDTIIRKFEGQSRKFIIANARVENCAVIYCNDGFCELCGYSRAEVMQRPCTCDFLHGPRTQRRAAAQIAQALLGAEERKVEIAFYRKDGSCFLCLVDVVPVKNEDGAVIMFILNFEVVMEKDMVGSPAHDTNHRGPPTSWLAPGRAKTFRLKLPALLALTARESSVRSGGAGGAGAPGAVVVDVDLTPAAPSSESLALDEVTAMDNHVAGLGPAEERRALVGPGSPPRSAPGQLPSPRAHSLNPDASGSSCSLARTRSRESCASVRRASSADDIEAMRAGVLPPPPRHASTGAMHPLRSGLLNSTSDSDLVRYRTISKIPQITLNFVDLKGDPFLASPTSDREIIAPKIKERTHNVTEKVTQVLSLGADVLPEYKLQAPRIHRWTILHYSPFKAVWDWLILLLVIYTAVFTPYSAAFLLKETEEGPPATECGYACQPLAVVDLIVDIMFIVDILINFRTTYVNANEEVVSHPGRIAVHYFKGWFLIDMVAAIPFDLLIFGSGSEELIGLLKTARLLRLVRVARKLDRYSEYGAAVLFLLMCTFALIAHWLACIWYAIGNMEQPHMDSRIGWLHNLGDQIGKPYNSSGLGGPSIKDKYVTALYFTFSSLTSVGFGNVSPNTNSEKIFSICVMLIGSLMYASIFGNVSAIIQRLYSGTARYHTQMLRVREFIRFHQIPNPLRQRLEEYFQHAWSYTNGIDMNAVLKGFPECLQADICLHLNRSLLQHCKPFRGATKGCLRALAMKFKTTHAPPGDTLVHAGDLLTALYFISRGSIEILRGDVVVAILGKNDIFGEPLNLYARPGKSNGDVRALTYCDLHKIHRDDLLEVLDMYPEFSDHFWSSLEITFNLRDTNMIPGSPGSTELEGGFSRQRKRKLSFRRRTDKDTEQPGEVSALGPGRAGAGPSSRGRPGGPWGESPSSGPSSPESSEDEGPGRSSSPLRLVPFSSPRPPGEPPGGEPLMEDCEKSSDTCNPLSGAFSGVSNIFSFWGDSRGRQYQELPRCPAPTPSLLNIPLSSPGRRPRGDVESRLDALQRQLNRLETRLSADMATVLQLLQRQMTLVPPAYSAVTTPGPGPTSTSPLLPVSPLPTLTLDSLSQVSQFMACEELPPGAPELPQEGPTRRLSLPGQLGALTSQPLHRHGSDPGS

Structure (SMILES): NCC(=O)N1C[C@H](NC(=O)c2ccccc2)C[C@H]1C(=O)NC1CCCC1
- remaining at 3 h [1]: 90%
- Activity (Mus musculus [2]): 110.6%

Structure (SMILES): NCC(=O)N1C[C@H](NC(=O)c2ccccc2)C[C@H]1C(N)=O
- remaining at 3 h [1]: 27%
- Activity (Mus musculus [2]): 193.2%

Structure (SMILES): O=CNCC(=O)N1C[C@H](NC(=O)c2ccccc2)C[C@H]1C(=O)O
- half-life [3]: 1.5 h
- half-life [4]: 0.4 h
- remaining at 3 h [1]: 100%
- Tmax [5]: 0.25 h
- Activity [6]: Not Active
- half-life [7]: 6.2 h
- Activity [8]: Not Active
- bioavailability [9]: 13%
- Cmax [10]: 737 ng/mL
- Activity (Mus musculus [2]): 170.4%
- Cmax [11]: 89 ng/mL
- half-life [12]: > 0.5 h
- Vd [13]: 0.4 L/kg
- Tmax [14]: 1.4 h
- half-life [15]: 1.4 h
- AUC [16]: 3820 ng·h/mL
- Activity (Mus musculus [17]): Active
- F (Mus musculus [18]): 2%
- AUC (Mus musculus [19]): 144 ng·h/mL
- Vd [20]: 0.2 L/kg
- half-life [21]: > 0.5 h
- clearance [22]: 5 mL/min/kg

Structure (SMILES): CCNC(=O)[C@@H]1C[C@@H](NC(=O)c2ccccc2)CN1C(=O)CN
- remaining at 3 h [1]: 100%
- Activity (Mus musculus [2]): 137.2%

Structure (SMILES): NCC(=O)N1C[C@H](NC(=O)c2ccccc2)C[C@H]1C(=O)NC1CC1
- remaining at 3 h [1]: 96%
- Activity [6]: Not Active
- Activity [8]: Not Active
- bioavailability [23]: 7%
- half-life [24]: 2.1 h
- Activity (Mus musculus [2]): 196%
- Cmax [25]: 87 ng/mL
- half-life [12]: > 0.5 h
- AUC [26]: 305 ng·h/mL
- Activity (Mus musculus [17]): Active
- Tmax [27]: 0.25 h
- clearance [28]: 20 mL/min/kg
- Vd [29]: 0.6 L/kg
- half-life [21]: > 0.5 h
- half-life [30]: 1.2 h

Structure (SMILES): CC(C)(C)OC(=O)NCC(=O)N1C[C@H](NC(=O)c2ccccc2)C[C@H]1C(=O)O
- remaining at 3 h [1]: 100%
- Activity (Mus musculus [2]): 156.2%

Structure (SMILES): CC(C)[C@@H](C)NC(=O)[C@@H]1C[C@@H](NC(=O)c2ccccc2)CN1C(=O)CN
- remaining at 3 h [1]: 89%
- Activity (Mus musculus [2]): 120.1%

Structure (SMILES): COC(=O)[C@@H]1C[C@@H](NC(=O)c2ccccc2)CN1C(=O)CNC(=O)OC(C)(C)C
- remaining at 3 h [1]: 0%
- Activity (Mus musculus [2]): 166.3%

Structure (SMILES): NCC(=O)N1C[C@H](NC(=O)c2ccccc2)C[C@H]1C(=O)NC1CCOCC1
- remaining at 3 h [1]: 81%
- Activity (Mus musculus [2]): 99.4%

— ChEMBL document CHEMBL1153486, “Discovery of a class of potent gap-junction modifiers as novel antiarrhythmic agents” (Bioorg Med Chem Lett, 2009)
